Screens as filed in PubChem BioAssay.
PG9 Ab binder = binders of HIV-1 gp120 antibody PG9, primary screen, biochemical, TR-FRET | inhibition, % at 6.7 µM | TR-FRET gp120-PG9 antibody binding | AID 624416, 2012 | 360,000 tested, 0.43% active | HIV-1 gp120 / PG9 antibody interaction; in the data active means inhibition above about 8.5%
ABCB6 inh 2 = ABCB6 transporter inhibitors, primary screen, K562-ABCB6 cells, flow cytometry, MLPCN library. ATP-binding cassette sub-family B member 6 (Homo sapiens), Q9NP58. K562-ABCB6 porphyrin accumulation, 1 h; hits give low values. fluorescence ratio to DMSO, % at 10 µM. 360,000 tested, 0.19% active;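 active means fluorescence ratio to DMSO below 75%, the collection mean minus 3 SD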;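 further: signal is porphyrin accumulated inside mitochondria; lower ratio means ABCB6 inhibition with less porphyrin fluorescence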
Target sequence (Q9NP58 whole entry, looked up): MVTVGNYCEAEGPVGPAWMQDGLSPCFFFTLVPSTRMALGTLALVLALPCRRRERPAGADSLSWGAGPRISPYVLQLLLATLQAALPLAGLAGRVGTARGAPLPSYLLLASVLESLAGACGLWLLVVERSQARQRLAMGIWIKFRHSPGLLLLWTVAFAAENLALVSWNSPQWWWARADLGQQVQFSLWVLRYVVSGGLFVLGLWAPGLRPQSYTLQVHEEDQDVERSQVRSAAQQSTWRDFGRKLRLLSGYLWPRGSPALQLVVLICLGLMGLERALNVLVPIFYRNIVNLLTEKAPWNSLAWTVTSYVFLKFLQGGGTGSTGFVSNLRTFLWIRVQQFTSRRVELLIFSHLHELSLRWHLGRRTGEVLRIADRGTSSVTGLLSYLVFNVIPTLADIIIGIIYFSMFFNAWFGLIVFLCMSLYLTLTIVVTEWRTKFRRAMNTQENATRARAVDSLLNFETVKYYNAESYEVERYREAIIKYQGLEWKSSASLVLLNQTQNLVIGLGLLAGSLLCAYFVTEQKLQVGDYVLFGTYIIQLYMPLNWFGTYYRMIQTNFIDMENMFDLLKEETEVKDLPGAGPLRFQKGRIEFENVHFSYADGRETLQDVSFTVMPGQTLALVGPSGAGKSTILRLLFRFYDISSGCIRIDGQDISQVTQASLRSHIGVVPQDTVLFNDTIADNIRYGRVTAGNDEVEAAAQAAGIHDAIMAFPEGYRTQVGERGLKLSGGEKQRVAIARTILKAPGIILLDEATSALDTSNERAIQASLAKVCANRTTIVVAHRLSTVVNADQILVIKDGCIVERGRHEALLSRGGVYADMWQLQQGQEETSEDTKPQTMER
iPSC survival up = enhancers of single-cell hiPSC survival, primary screen, ATPlite luminescence; survival enhancement, % at 20 µM; AID 602274, 2012; 100% = ROCK inhibitor wells, 0% = DMSO; 360,000 tested, 0.044% active; in the data active means survival enhancement above about 18%;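 further: cells exposed to compounds for 16 hours before the ATP read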
Arr AP2 block = inhibitors of beta-arrestin/AP2 binding, primary screen, biochemical, GPCR trafficking, flow cytometry; FITC-arrestin peptide / GST-AP2 beads; AP2 beta2 appendage carries R879A mutation; inhibition, % at 10 µM; 340,000 tested, 0.31% active;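 active means inhibition above a set limit, near 3 SD of compounds lacking own fluorescence, cut at about 54% in these data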
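System: GST-tagged AP2 beta2-adaptin appendage (R879A) on 4 µm glutathione beads / Reagent: FITC-arrestin peptide, 50 nM / Detection: HyperCyt-sampled flow cytometry, FL1 channel, ex 488/em 535 nm / Timing: 12 min plus 1 h, RT / Buffer or medium: PBS plus Tween 20 (0.05%) and BSA (0.1%)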
ABCB6 inh CP1 = ABCB6 transporter inhibitors, confirmation, K562-ABCB6 cells, flow cytometry, cherry pick 1; shares compounds with ABCB6 inh 2; K562-ABCB6 porphyrin accumulation, 1 h; hits give low values; ratio response (% of DMSO), % at 10 µM; 700 tested, under 10 active; AID 602430, 2012;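 active means repeat-averaged ratio response below 75% of DMSO, the collection mean minus 3 SD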;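 further: median porphyrin fluorescence at 575 nm with 488 nm excitation from mitochondria; lower ratio means less porphyrin signal so ABCB6 inhibition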
Each line names hits and unclear results; the compound was inactive in the other large screens (follow-up assays come after a bar, where shown). Shown are actives, neighbours in structure and some others; about 0.89% of the full set was active somewhere.

CC(C)NCc1nnc(-c2ccc(Cl)cc2)o1	ABCB6 inh 2 71.0 | ABCB6 inh CP1 inactive
CCOC(=O)c1c(NC(=O)CCN2C(=O)c3ccccc3C2=O)sc(C(=O)OC(C)C)c1C	ABCB6 inh 2 70 | ABCB6 inh CP1 inactive
CNS(=O)(=O)c1ccc2c3c(cccc13)C(=O)N2	none
CCOC(=O)c1ccc(S(=O)(=O)N2CCC(C(=O)OCC)CC2)cc1	ABCB6 inh 2 60 | ABCB6 inh CP1 inactive
Cc1cc(NC2C3CC4CC(C3)CC2C4)n2ncnc2n1 (stereo not given)	none
CC(=O)Nc1c(C)ccc(CNC(=O)COc2cc(C)ccc2C)c1C	ABCB6 inh 2 72 | ABCB6 inh CP1 inactive
CC1CCN(S(=O)(=O)c2ccc(NC(=O)CN3CCN(c4ccccc4)CC3)cc2)CC1	ABCB6 inh 2 73 | ABCB6 inh CP1 inactive
CC(=O)Nc1ccc(NC(=O)c2ccc(COc3ccccc3)cc2)cc1	none
Cc1ccc(S(=O)(=O)NCC2CCN(C(=O)C(=O)c3cccs3)CC2)cc1	none (no result: ABCB6 inh 2, iPSC survival up, Arr AP2 block)
CCn1c(SCC(=O)c2ccccc2)nnc1-c1cccnc1	ABCB6 inh 2 71 | ABCB6 inh CP1 inactive
Cc1cc2ccccc2n2c(SCC(=O)Nc3ccc(S(=O)(=O)N4CCC(C)CC4)cc3)nnc12	ABCB6 inh 2 68 | ABCB6 inh CP1 inactive
CC12CCC(=O)N1C(C(=O)OCC(=O)Nc1cccc(S(=O)(=O)N3CCCCCC3)c1)CS2 (stereo not given)	none
CCOC(=O)C(C)NC(=O)CCc1nnc2ccc(N3CCC(C)CC3)nn12 (stereo not given)	ABCB6 inh 2 72.0 | ABCB6 inh CP1 inactive
COC(=O)[C@]12C[C@H](CC(=O)NCc3ccc(C)o3)C(=O)N(Cc3ccc4c(c3)OCO4)C1=C[C@H](C(C)(C)C)O[C@@H]2C	none (no result: ABCB6 inh 2, iPSC survival up, Arr AP2 block)
COC(=O)C1=C(C)N(Cc2ccc(C(F)(F)F)cc2)C(=NCc2ccc(C(F)(F)F)cc2)NC1c1ccccc1C(F)(F)F (stereo not given)	none (no result: ABCB6 inh 2, iPSC survival up, Arr AP2 block)
COC(=O)C(NC(=O)CCc1nnc2ccc(N3CCC(C)CC3)nn12)C(C)C (stereo not given)	none | ABCB6 inh CP1 inactive
O=C(C[C@H]1CC[C@@H](NC(=O)Cc2cccnc2)[C@@H](CO)O1)NCc1ccc2c(c1)OCO2	none (no result: ABCB6 inh 2, iPSC survival up, Arr AP2 block)
O=C(Nc1ccc(Nc2ccccc2)cc1)Nc1ccccc1Cl	ABCB6 inh 2 10.0 | ABCB6 inh CP1 inactive
Nn1c(SCC(=O)N2CCOCC2)nnc1-c1ccc(Cl)cc1Cl	none
CCc1cc2c(nc1CC)CCCN2S(=O)(=O)c1ccc(C(F)(F)F)cc1	none (no result: ABCB6 inh 2, iPSC survival up, Arr AP2 block)
CC(Sc1nc2ccccc2c(=O)n1C)C(=O)N(C)C1CCCCC1 (stereo not given)	ABCB6 inh 2 74 | ABCB6 inh CP1 inactive
Cn1c(SCC(=O)N2CCOCC2)nnc1-c1ccc(Cl)cc1Cl	ABCB6 inh 2 73.0 | ABCB6 inh CP1 inactive
CC(C)CC(NC(=O)OCc1ccccc1)C(=O)NCC(=O)NCC(=O)OCc1ccccc1 (stereo not given)	none (no result: ABCB6 inh 2, iPSC survival up, Arr AP2 block)
O=C(Oc1ccc(/C=N/n2cnnc2)cc1)c1cccc([N+](=O)[O-])c1	ABCB6 inh 2 73 | ABCB6 inh CP1 inactive
CCC(C)NC(=O)CCc1nnc2ccc(N3CCC(C)CC3)nn12 (stereo not given)	ABCB6 inh 2 61.0 | ABCB6 inh CP1 inactive
O=C(O)C(Cc1ccccc1)NS(=O)(=O)c1ccc2c(c1)OCCO2 (stereo not given)	ABCB6 inh 2 68 | ABCB6 inh CP1 inactive
Nc1nc(SCc2c(F)cccc2Cl)[nH]c(=O)c1-c1ccccc1	ABCB6 inh 2 50.0 | ABCB6 inh CP1 inactive
CCCn1c(SCC(=O)Nc2ccc(C(=O)Nc3ccccc3OC)cc2)n[nH]c1=O	ABCB6 inh 2 68.0 | ABCB6 inh CP1 inactive
Cc1cc2c(nc1C)CCCN2S(=O)(=O)c1c(C)noc1C	none (no result: ABCB6 inh 2, iPSC survival up, Arr AP2 block)
Cn1nnc(NC(=S)NC(=O)c2cccc3c(Br)cccc23)n1	none
COc1cc2c(c(OC)c1OC)-c1c(cc(OC)c(OC)c1OC)C[C@H](C)[C@H](C)C2	ABCB6 inh 2 74 | ABCB6 inh CP1 inactive
OCCOCCN1CCN(C2=Nc3ccccc3Sc3ccccc32)CC1	none
CC1CCCCN1S(=O)(=O)c1ccc(N(C(=O)c2cnccn2)C(C(=O)NC2CCCC2)c2cccs2)cc1 (stereo not given)	ABCB6 inh 2 70 | ABCB6 inh CP1 inactive
CCCCc1ccc(NC(=O)CC(C)(C)C)cc1	none
CC1(C)Oc2ccc3ccc(=O)oc3c2C[C@H]1O	ABCB6 inh 2 68.0 | ABCB6 inh CP1 inactive
Cc1ccccc1C(=O)Nc1ccc2c(c1)OCCO2	none
NS(=O)(=O)c1ccc(OCCCN2CCC(C(O)(c3ccccc3)c3ccccc3)CC2)cc1	none (no result: ABCB6 inh 2, iPSC survival up, Arr AP2 block)
CN1CCN(NC(=O)c2cc(-c3ccc(Cl)s3)nc3ccccc23)CC1	ABCB6 inh 2 72 | ABCB6 inh CP1 inactive
COC(=O)[C@]12C[C@H](CC(=O)NCCCCc3ccccc3)C(=O)N(CCC3=CCCCC3)C1=C[C@H](C(C)(C)C)O[C@@H]2C	none (no result: ABCB6 inh 2, iPSC survival up, Arr AP2 block)
CCOC(=O)C1=C(COC(=O)CNC(=O)c2cccc(C)c2)NC(=O)NC1C (stereo not given)	none
CCn1c(SCC#N)nc2c(c1=O)C1(CCCC1)Cc1ccccc1-2	ABCB6 inh 2 71.0 | ABCB6 inh CP1 inactive
NCCCC(C(=O)O)N(C(=O)OCc1ccccc1)C(=O)OCc1ccccc1 (stereo not given)	none (no result: ABCB6 inh 2, iPSC survival up, Arr AP2 block)
N#CCCN/N=C(\Cc1nc2ccccc2[nH]1)c1ccccc1	ABCB6 inh 2 61 | ABCB6 inh CP1 inactive
COc1ccc(NC(=O)Cn2c3ccc(OC)cc3c3nc4n(c(=O)c32)CCS4)cc1	none
Cc1nc(N2CCN(c3ccccc3)CC2)nc2c1C(=O)CCC2	ABCB6 inh 2 55.0 | ABCB6 inh CP1 inactive
O=c1c(C(c2ccc(Br)cc2)c2c(O)nc3n(c2=O)CCS3)c(O)nc2n1CCS2	ABCB6 inh 2 74.0 | ABCB6 inh CP1 inactive
Cn1c(=O)c2c(nc(NCCOc3ccc(C(C)(C)C)cc3)n2C)n(C)c1=O	ABCB6 inh 2 74 | ABCB6 inh CP1 inactive
O=C(NCCc1csc(-c2cccnc2)n1)c1ccc(Cl)cc1	ABCB6 inh 2 74 | ABCB6 inh CP1 inactive
CN(C)S(=O)(=O)c1cccc(NC(=O)COC(=O)CCSc2ccc(Cl)cc2)c1	ABCB6 inh 2 71 | ABCB6 inh CP1 inactive
COc1cc2[nH]c(=S)nc(NC3CCCCCC3)c2cc1OC	ABCB6 inh 2 73 | ABCB6 inh CP1 inactive
COCc1nnc(NC(=O)c2c(-c3c(Cl)cccc3Cl)noc2C)s1	ABCB6 inh 2 67.0 | ABCB6 inh CP1 inactive
CC(=O)NC1CCCCN(C)C1=O (stereo not given)	none (no result: ABCB6 inh 2, iPSC survival up, Arr AP2 block)
CS(=O)(=O)N1CCN(C(=O)c2cc(-c3cccnc3)nc3ccc(Cl)cc23)CC1	none
